Reference: ChEMBL document CHEMBL3797189, “Small Molecule Inhibitors of Cyclophilin D To Protect Mitochondrial Function as a Potential Treatment for Acute Pancreatitis” (J Med Chem, 2016)
Active and inactive are the calls of the source. No cut-off for these calls is given here.

Key:
[1] = tested on: Pancreatic acinar cell; assay: Inhibition of taurolithocholate acid 3-sulfate-induced necrosis in CD1 mouse pancreatic acinar cells at 10 uM after 30 mins by propidium iodide staining based confocal microscopic analysis; format: functional
Outline: (§1)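 Freshly isolated murine pancreatic acinar cells were exposed to the pancreatitis toxin taurolithocholate acid 3-sulphate (500 µM) with inhibitor at 0.1, 1.0 and 10 µM or at 1 and 10 µM.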

[2] = Cytotoxicity against CD1 mouse pancreatic acinar cells at 10 uM after 30 mins by propidium iodide staining based confocal microscopic analysis; conditions: pancreatic acinar cell, 0.5 h
Outline: (§2)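 As a parallel cytotoxicity control, freshly isolated murine pancreatic acinar cells were exposed to compounds alone, without TLCS, at 0.1, 1.0 and 10 µM or at 1 and 10 µM. Necrotic cell death was scored.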

[3] = tested on: Pancreatic acinar cell; assay: Inhibition of taurolithocholate acid 3-sulfate-induced necrosis in CD1 mouse pancreatic acinar cells at 1 uM after 30 mins by propidium iodide staining based confocal microscopic analysis; format: functional; outline: as §1
[4] = Cytotoxicity against CD1 mouse pancreatic acinar cells at 1 to 10 uM after 30 mins by propidium iodide staining based confocal microscopic analysis; conditions: pancreatic acinar cell, 0.5 h; outline: as §2
[5] = tested on: Pancreatic acinar cell; assay: Inhibition of taurolithocholate acid 3-sulfate-induced change in mitochondrial membrane potential in CD1 mouse pancreatic acinar cells at 0.1 to 10 uM after 30 mins by tetramethyl rhodamine methyl ester dye based fluorescence analysis; format: functional, cell membranes
[6] = tested on: Pancreatic acinar cell; assay: Inhibition of taurolithocholate acid 3-sulfate-induced necrosis in human pancreatic acinar cells at 10 uM after 30 mins by propidium iodide staining based confocal microscopic analysis; format: functional
[7] = tested on: Pancreatic acinar cell; assay: Inhibition of taurolithocholate acid 3-sulfate-induced necrosis in CD1 mouse pancreatic acinar cells at 1 to 10 uM after 30 mins by propidium iodide staining based confocal microscopic analysis; format: functional; outline: as §1
[8] = Cytotoxicity against CD1 mouse pancreatic acinar cells at 0.1 to 10 uM after 30 mins by propidium iodide staining based confocal microscopic analysis; conditions: pancreatic acinar cell, 0.5 h; outline: as §2

SMILES	inhibition [1]	Activity [2]	inhibition [3]	Activity [4]	inhibition [5]	inhibition [6]	inhibition [7]	Activity [8]
Nc1ccc(CNC(=O)NCC(=O)N2CCC[C@@H]2c2ccccc2Br)cc1	Active	Toxic	inactive					
CCOC(=O)[C@H](CCSC)NC(=O)NCc1ccc(N)cc1	Active		inactive	Non-toxic				
CSCC[C@H](NC(=O)NCc1ccc(N)cc1)C(=O)N1CCC[C@H]1c1ccccc1SC					Active	Active	Active	Non-toxic
